Source: ChEMBL document CHEMBL1122791, “Inhibition of arabinose 5-phosphate isomerase. An approach to the inhibition of bacterial lipopolysaccharide biosynthesis” (J Med Chem, 1984)
Values belong to the molecule of their own block, whether it stands above or below them. Active and inactive are the calls of the source. The calls are words filed in the database; no cut-off is given here.

How the values were obtained:
[1] = molecular target: arabinose 5-phosphate isomerase (Escherichia coli) (UniProt P45395); assay: Inhibitory activity against Arabinose-5-phosphate isomerase at a concentration of 3 mM; Not active.
Chain of arabinose 5-phosphate isomerase (Escherichia coli) (UniProt P45395) (P45395 whole entry, looked up): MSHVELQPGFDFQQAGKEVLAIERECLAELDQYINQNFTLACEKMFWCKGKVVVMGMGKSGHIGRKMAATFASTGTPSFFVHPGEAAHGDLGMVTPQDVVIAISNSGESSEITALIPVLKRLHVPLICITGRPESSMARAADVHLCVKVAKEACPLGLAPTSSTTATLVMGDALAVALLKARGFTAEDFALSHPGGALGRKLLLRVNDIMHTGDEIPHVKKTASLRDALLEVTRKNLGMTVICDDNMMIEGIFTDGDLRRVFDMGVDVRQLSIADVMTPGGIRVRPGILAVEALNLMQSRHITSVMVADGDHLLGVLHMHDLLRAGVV

[2] = system: arabinose 5-phosphate isomerase (Escherichia coli); assay: Inhibitory activity against Arabinose-5-phosphate isomerase at a concentration of 6 mM; Not active.
[3] = system: arabinose 5-phosphate isomerase (Escherichia coli); assay: Inhibitory activity against Arabinose-5-phosphate isomerase at a concentration of 1.5 mM; Not active.
[4] = molecular target: T1, Arabinose 5-phosphate isomerase KdsD (Salmonella typhimurium (strain LT2 / SGSC1412 / ATCC 700720), UniProt Q8ZLS1); assay: Inhibitory activity against Arabinose-5-phosphate isomerase; Interfered.
T1 sequence (Q8ZLS1 whole entry): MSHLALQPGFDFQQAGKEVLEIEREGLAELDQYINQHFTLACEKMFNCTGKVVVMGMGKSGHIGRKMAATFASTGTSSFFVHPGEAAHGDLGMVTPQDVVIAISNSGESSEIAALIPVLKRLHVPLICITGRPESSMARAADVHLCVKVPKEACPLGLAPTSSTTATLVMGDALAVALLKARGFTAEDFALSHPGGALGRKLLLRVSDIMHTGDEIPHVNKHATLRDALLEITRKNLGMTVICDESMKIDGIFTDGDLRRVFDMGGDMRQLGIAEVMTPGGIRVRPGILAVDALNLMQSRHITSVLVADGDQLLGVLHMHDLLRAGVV
Procedure, shortened: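 Isomerase from E. coli B cells, purified 50-fold. Inhibitor and enzyme were preincubated 2 min at 37 °C in 0.1 M histidine buffer, pH 7.5. The reaction was started with 10 mM (stock) D-arabinose 5-phosphate or D-ribulose 5-phosphate. It was stopped at 0, 3, 6, 9 and 12 min with cysteine HCl, then H2SO4. Ketose was read at 540 nm by carbazole colour (30 min, 37 °C).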

[5] = system: arabinose 5-phosphate isomerase (Escherichia coli); assay: Inhibitory activity against Arabinose-5-phosphate isomerase; Unstable.
[6] = system: arabinose 5-phosphate isomerase (Escherichia coli); assay: Inhibitory activity against Arabinose-5-phosphate isomerase; Not active.
[7] = system: arabinose 5-phosphate isomerase (Escherichia coli); assay: Inhibitory activity against Arabinose-5-phosphate isomerase at a concentration of 5 mM; Not active.
[8] = system: arabinose 5-phosphate isomerase (Escherichia coli); assay: Inhibitory activity against Arabinose-5-phosphate isomerase at a concentration of 6 mM
[9] = system: arabinose 5-phosphate isomerase (Escherichia coli); assay: Inhibitory activity against Arabinose-5-phosphate isomerase at a concentration of 2 mM; Not active.
[10] = system: arabinose 5-phosphate isomerase (Escherichia coli); assay: Inhibitory activity against Arabinose-5-phosphate isomerase at a concentration of 5 mM; NA = not active at 5
[11] = molecular target: arabinose 5-phosphate isomerase (Escherichia coli) (UniProt P45395); assay: Inhibitory activity against Arabinose-5-phosphate isomerase at a concentration of 12 mM; Not active.
[12] = molecular target: arabinose 5-phosphate isomerase (Escherichia coli) (UniProt P45395); assay: Inhibitory activity against Arabinose-5-phosphate isomerase at a concentration of 2.4 mM; Not active.
[13] = compound: O=P(O)(O)OC[C@H]1O[C@@H](O)[C@@H](O)[C@@H]1O; assay: Inhibitory activity against Arabinose-5-phosphate isomerase; details: Escherichia coli B

inhibition [1]: inactive
Molecule: COC1C(COP(=O)(O)O)OC(O)C1O (stereo not given)

inhibition [2]: inactive
Molecule: O=P(O)(O)OCC1OC(O)C(O)C1OCc1ccccc1 (stereo not given)

inhibition [3]: inactive
Molecule: O=P(O)(O)OCC(O)C(O)CCO (stereo not given)

Molecule: O=[N+]([O-])OC[C@H]1O[C@H](O)[C@@H](O)[C@@H]1O
I 50 [4]: Interfered

I 50 [5]: Unstable
Molecule: CC(=O)CC(=O)OC[C@H]1O[C@H](O)[C@@H](O)[C@@H]1O

inhibition [6]: inactive
Molecule: O=C(O)C(=O)OC[C@H]1OC(=O)[C@H](O)[C@@H]1O

inhibition [7]: inactive
Molecule: O=P(O)(O)OCC1OC(O)C(F)C1O (stereo not given)

inhibition [8]: 12%
Molecule: O=C1O[C@H](CCl)[C@@H](O)[C@H]1O

inhibition [2]: inactive
Molecule: O=C1O[C@H](CO)[C@@H](O)[C@H]1O

inhibition [9]: inactive
Molecule: O=P(O)(O)OCC1OC(O)CC1O (stereo not given)

inhibition [10]: inactive
Molecule: C[C@H]1OC(O)[C@H](O)[C@H]1O (stereo not given in full)

inhibition [11]: inactive
Molecule: NS(=O)(=O)OC[C@H]1OC(=O)[C@H](O)[C@@H]1O

inhibition [2]: inactive
inhibition [12]: inactive
Molecule: O=P(O)(O)OCC(O)C(O)C(O)C(O)CO (stereo not given)

B1: Arabinose 5-phosphate isomerase KdsD (Salmonella typhimurium (strain LT2 / SGSC1412 / ATCC 700720)), Q8ZLS1 (protein)
chain: MSHLALQPGFDFQQAGKEVLEIEREGLAELDQYINQHFTLACEKMFNCTGKVVVMGMGKSGHIGRKMAATFASTGTSSFFVHPGEAAHGDLGMVTPQDVVIAISNSGESSEIAALIPVLKRLHVPLICITGRPESSMARAADVHLCVKVPKEACPLGLAPTSSTTATLVMGDALAVALLKARGFTAEDFALSHPGGALGRKLLLRVSDIMHTGDEIPHVNKHATLRDALLEITRKNLGMTVICDESMKIDGIFTDGDLRRVFDMGGDMRQLGIAEVMTPGGIRVRPGILAVDALNLMQSRHITSVLVADGDQLLGVLHMHDLLRAGVV
Km [13]: 0.2 mM
